Compound activity (PubChem)
The list is not random: actives were taken first. Their share in the collection is about 3.5%.
RGS4 inh = RGS4 inhibitors, primary screen, cell-based, HEK293 M3R inducible RGS4, calcium flux; Regulator of G-protein signaling 4 (Homo sapiens), P49798; B-score at 10 µM; Fluo-4 calcium flux; stronger effect = higher value; triggered by carbachol at its EC20; 310,000 compounds, 0.45% hits;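 active = B-score, a plate-corrected calcium signal, over three deviations above library mean, with baseline fluorescence within five deviations of library mean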;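 also: RGS4 expression induced by doxycycline in cells with stable M3 receptor; B-score is computed from the integrated fluorescence ratio over baseline after carbachol; higher B-score means a larger calcium signal and so more RGS4 inhibition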
Target sequence (P49798 whole entry, looked up): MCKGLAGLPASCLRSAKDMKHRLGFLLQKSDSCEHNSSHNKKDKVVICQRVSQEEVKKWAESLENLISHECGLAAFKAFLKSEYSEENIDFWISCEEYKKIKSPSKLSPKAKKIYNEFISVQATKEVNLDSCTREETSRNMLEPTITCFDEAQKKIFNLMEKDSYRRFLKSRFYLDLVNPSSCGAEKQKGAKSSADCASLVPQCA
MrgX1 allo act = positive allosteric modulators of MrgX1, primary screen, HEK293 cells, Fluo-4 calcium flux; FDSS; stronger effect = higher value; B-score at 10 µM; 310,000 compounds, 0.63% hits; AID 588675, 2011;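 active = plate-corrected calcium response at least 3 library SD above typical, normal starting fluorescence, not activating the receptor alone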;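 also: compound read alongside a low EC10 to EC30 dose of BAM8-22 agonist; peak minus trough fluorescence over baseline measured at the second addition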
RGS4 act = RGS4 potentiators or activators, primary screen, cell-based, HEK293 M3R inducible RGS4, calcium flux; AID 463111, 2010; carbachol calcium flux Fluo4; stronger effect = lower value; 310,000 compounds, 0.92% hits; B-score at 10 µM;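 active = B-score of the integrated calcium signal more than 4 SD below the library mean, with starting fluorescence not abnormally high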;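 also: negative B-score means reduced calcium response which marks RGS4 activation or potentiation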
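test system = HEK293 cells with stable M3R and inducible RGS4 | schedule = recording 10 s baseline at 1 Hz, 100 s post-agonist | technique = Fluo4-AM (2 µM) calcium-flux fluorescence, kinetic read | measure = Agonist-evoked peak-minus-minimum fluorescence over baseline, integrated ratio, B score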
MrgX1 antag = antagonists of human MrgX1 receptor, primary screen, HEK293 cells, Fluo-4 calcium flux. Mas-related G-protein coupled receptor member X1 (Homo sapiens), Q96LB2. BAM8-22 antagonism; stronger effect = lower value. B-score at 10 µM. 310,000 compounds, 1.3% hits;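 active = calcium-response B-score plate-corrected more than 3 library SD below zero, starting fluorescence within 5 deviations, no agonist response on first addition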;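 also: peak minus trough fluorescence over baseline after final BAM8-22 challenge near maximal dose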
MrgX1 ag = agonists of human MrgX1 receptor, primary screen, HEK293 cells, Fluo-4 calcium flux. AID 588627, 2011. Mas-related G-protein coupled receptor member X1 (Homo sapiens), Q96LB2. 310,000 compounds, 0.44% hits. Fluo-4 calcium fluorescence, agonist mode; stronger effect = higher value. B-score at 10 µM;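 active = calcium response B-score plate-corrected fluorescence ratio at least 3 library SD, with starting fluorescence B-score inside 5 SD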
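System: HEK293 cells stably expressing human MrgX1 receptor; Dosing: test compound in the initial addition of three; Schedule: overnight plating, then 30 min 37 °C plus 30 min room-temperature dye loading; Detection: kinetic calcium dye fluorescence, Fluo-4 NW; Controls: per-plate positive and negative controls for Z′ factor.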
Active calls of the source: *.

How did COc1ccc(C)c2sc(N3CCCC3)nc12 do in these assays?
RGS4 inh: inactive; MrgX1 allo act: inactive; RGS4 act: inactive; MrgX1 antag: inactive; MrgX1 ag: inactive

How did c1ccc(Nc2nc3ccccc3n3nnnc23)cc1 do in these assays?
RGS4 inh: inactive; MrgX1 allo act: inactive; RGS4 act: inactive; MrgX1 antag: inactive; MrgX1 ag: inactive

How did Cc1c(Br)c([N+](=O)[O-])nn1CC(=O)NCc1cccs1 do in these assays?
RGS4 inh: inactive; MrgX1 allo act: inactive; RGS4 act: inactive; MrgX1 antag: -4.8*; MrgX1 ag: inactive

How did CCOC(=O)c1cnc2c(C)c(Cl)ccc2c1NCCCN1CCOCC1 do in these assays?
RGS4 inh: inactive; MrgX1 allo act: 9.1*; RGS4 act: inactive; MrgX1 antag: inactive; MrgX1 ag: inactive

What do the screens show for `Cc1ccc(NCC(=O)c2ccc([N+](=O)[O-])cc2)cc1`?
RGS4 inh: inactive; MrgX1 allo act: inactive; RGS4 act: inactive; MrgX1 antag: inactive; MrgX1 ag: inactive

Results for Cn1ncc([N+](=O)[O-])c1C(=O)N/N=C/c1cccc([N+](=O)[O-])c1 ?
RGS4 inh: inactive; MrgX1 allo act: inactive; RGS4 act: inactive; MrgX1 antag: -5.4*; MrgX1 ag: inactive

How did COCCN(Cc1ccccc1)C(=O)c1cc(-c2ccc(OC)c(OC)c2)nc2ccccc12 do in these assays?
RGS4 inh: inactive; MrgX1 allo act: inactive; RGS4 act: -8.7*; MrgX1 antag: inactive; MrgX1 ag: inactive

What do the screens show for `CC1=NN(C(=O)Cc2ccc([N+](=O)[O-])cc2)C(O)(C(F)(F)C(F)(F)F)C1` (configuration not stated)?
RGS4 inh: inactive; MrgX1 allo act: inactive; RGS4 act: inactive; MrgX1 antag: inactive; MrgX1 ag: inactive

How did CCOC(=O)c1c(C)[nH]c(C)c1C(=O)CSc1nc2ccccc2c(=O)n1-c1ccc(C)cc1 do in these assays?
RGS4 inh: inactive; MrgX1 allo act: inactive; RGS4 act: -7.2*; MrgX1 antag: inactive; MrgX1 ag: inactive

How did O=[N+]([O-])c1cc([N+](=O)[O-])c(N2CCOCC2)cc1NCc1ccccc1 do in these assays?
RGS4 inh: inactive; MrgX1 allo act: inactive; RGS4 act: inactive; MrgX1 antag: -9.6*; MrgX1 ag: inactive

How did O=C(N/N=C/c1cc2cc3c(cc2nc1Cl)OCCO3)c1ccccc1O do in these assays?
RGS4 inh: inactive; MrgX1 allo act: inactive; RGS4 act: inactive; MrgX1 antag: inactive; MrgX1 ag: inactive

What do the screens show for `CCN(CCO)c1cc(Cl)nc(SC)n1`?
RGS4 inh: inactive; MrgX1 allo act: inactive; RGS4 act: inactive; MrgX1 antag: inactive; MrgX1 ag: inactive

What do the screens show for `O=c1oc2cc(Oc3ccc(C(F)(F)F)cc3[N+](=O)[O-])ccc2c2c1CCC2`?
RGS4 inh: inactive; MrgX1 allo act: inactive; RGS4 act: inactive; MrgX1 antag: inactive; MrgX1 ag: inactive

How did CCOC(=O)Cc1csc(NC(=O)Nc2ccc(Cl)cc2)n1 do in these assays?
RGS4 inh: inactive; MrgX1 allo act: inactive; RGS4 act: inactive; MrgX1 antag: inactive; MrgX1 ag: inactive

How did O=C(Nc1cc2c3c(c1)C1CCCC1CN3CC1CCCC21)c1ccccc1 (configuration not stated) do in these assays?
RGS4 inh: inactive; MrgX1 allo act: inactive; RGS4 act: -9.8*; MrgX1 antag: -13*; MrgX1 ag: inactive

How did CCc1ccc(N=c2c([N+](=O)[O-])nn(-c3ccc4c(c3)OCCO4)n2O)cc1 do in these assays?
RGS4 inh: inactive; MrgX1 allo act: inactive; RGS4 act: inactive; MrgX1 antag: inactive; MrgX1 ag: inactive

Results for NC(=Nc1ccccc1)Nc1ccccc1 ?
RGS4 inh: inactive; MrgX1 allo act: inactive; RGS4 act: -8.5*; MrgX1 antag: inactive; MrgX1 ag: 84*
